6 compounds from ChEMBL document CHEMBL3352192, “Evaluation of lignans from Heliopsis helianthoides var. scabra for their potential antimetastatic effects in the brain” (J Nat Prod, 2014) can be followed below.

The subject of data set [1] is hCMEC/D3. In words: Increase in integrity of human CMEC/D3 cells at 2 uM after 2 hrs by ZO-1 staining method. The class given is functional, cell-based. Put shortly:
(§1)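 Confluent RBECs or hCMEC/D3 cells, 2 h compound exposure (0.1% DMSO vehicle), then fixed in EtOH−AcOH 95:5 at −20 °C. Blocked with 3% BSA, rabbit anti-ZO-1 overnight, Cy3 goat anti-rabbit, Hoechst 33342 nuclei. Tight-junction staining at cell–cell contacts assessed by epifluorescence microscopy.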

Data set [2] in a line: Cytotoxicity against RBEC at 1 to 10 uM after 8 hrs by EZ4U assay. As to conditions: rat. In a few lines:
(§2)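 Confluent A2058, hCMEC/D3 and primary rat brain endothelial cells exposed 8 h to 10, 5, 2.5 or 1.25 μM compound. Media: serum-free MEM (A2058), serum-free EBM-2 (D3), DMEM/F12 + 5% PDS (RBEC). DMSO 0.1% (v/v) in all wells, vehicle controls. EZ4U mitochondrial dehydrogenase read-out after 45 min, OD 450 nm.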

For data set [3], the system named is hCMEC/D3. In words: Inhibition of migration of human CMEC/D3 cells after 24 hrs by wound-healing assay. The class given is functional, cell-based. Put shortly:
(§3)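 hCMEC/D3 cells on rat-tail collagen were grown to 100% confluency, scratched with a pipet tip, and washed with PBS. They were then treated in Leibovitz medium + 5% FBS and imaged by phase contrast for 24 h at 37 °C (10× objective). Migration is given as % of control over 24 h; means ± SD, n = 4.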

The test system of data set [4] is A2058. In words: Inhibition of adhesion of human A2058 cells to endothelial cells at 5 uM pretreated for 3 hrs before adhesion. In kind it is functional, cell-based. Put shortly: (§4)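 Cell-type pretreatment adhesion: either hCMEC/D3 monolayers (2 μM) or A2058 cells (5 μM) were pretreated 3 h. Labelled melanoma cells were then allowed to attach for 80 min in serum-free medium without compound. Fixed, imaged and counted; % of untreated control, means ± SD, n = 3.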

The subject of data set [5] is A2058. In words: Inhibition of adhesion of human A2058 cells to endothelial cells at 2 uM pretreated to endothelial cells for 3 hrs before adhesion. In kind it is functional, cell-based. In a few lines: as §4
Data set [6] relates to A2058. In words: Cytotoxicity against human A2058 cells at 1 to 10 uM after 8 hrs by EZ4U assay. The class given is functional, cell-based. In a few lines:
as §2

The test system of data set [7] is A2058. In words: Inhibition of migration of human A2058 cells assessed as elongated shape with actin-rich protrusion at 5 uM using Alexa-488-labeled phalloidin by microscopy. In kind it is functional, cell-based. In a few lines: (§5)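 A2058 melanoma cells were treated 2 h with 5 μM compound. They were fixed in 4% HCHO, permeabilized with acetone at −20 °C for 10 min, blocked, and stained with Alexa488-phalloidin. Actin cytoskeleton and cell shape were examined by epifluorescence microscopy, with phase contrast images also taken.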

For data set [8], the system named is A2058. In words: Inhibition of migration of human A2058 cells assessed as cells with stress fibers at 5 uM using Alexa-488-labeled phalloidin by microscopy. The class given is functional, cell-based. Put shortly:
as §5

Data set [9] concerns A2058. In words: Inhibition of adhesion of human A2058 cells to endothelial cells at 2 uM pretreated for 3 hrs before adhesion and during adhesion. The class given is functional, cell-based. Put shortly:
(§6)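 Confluent hCMEC/D3 monolayers and A2058 cells were each pretreated 3 h with compound. Melanoma cells were labelled with Oregon Green 488 diacetate succinimidyl ester and added to the endothelium (10^5 or 5×10^4 cells/well) in serum-free medium containing the same compound for 80 min. After washing and EtOH−AcOH fixation, attached cells were imaged and counted. Results are % of control, means ± SD, n = 3.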

For data set [10], the species on record is Rattus norvegicus. In words: Increase in integrity of RBEC at 5 uM after 2 hrs by ZO-1 staining method. The class given is functional. Put shortly:
as §1

Data set [11] deals with A2058. In words: Inhibition of migration of human A2058 cells assessed as filopodia at 5 uM using Alexa-488-labeled phalloidin by microscopy. The class given is functional, cell-based. In a few lines: as §5
For data set [12], the system named is A2058. In words: Inhibition of adhesion of human A2058 cells to endothelial cells at 10 uM pretreated for 3 hrs before adhesion and during adhesion. The class given is functional, cell-based. In a few lines: as §6
The species entered for data set [13] is Rattus norvegicus. In words: Increase in transendothelial electrical resistance in RBEC at 5 uM after 2 hrs relative to control. In kind it is functional. In a few lines: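 Primary RBECs from 2-week-old rats were grown on collagen/fibronectin-coated Transwell filters. After confluence they got 550 nM hydrocortisone, 250 μM CPT-cAMP and 17.5 μM RO-201724, with astrocyte-conditioned medium. Once TEER plateaued (120−140 Ω·cm2), compound was added (0.1% DMSO) and TEER was followed automatically for 2 h. Expressed as % of untreated RBECs at 2 h; means ± SD, n = 3.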

Data set [14] concerns A2058. In words: Inhibition of migration of human A2058 cells assessed as elongated shape and longer protrusion at 5 uM by phase contrast microscopy. In kind it is functional, cell-based. In a few lines: as §5
Data set [15] concerns hCMEC/D3. In words: Cytotoxicity against human CMEC/D3 cells at 1 to 10 uM after 8 hrs by EZ4U assay. In kind it is functional, cell-based. Put shortly:
as §2

For data set [16], the system named is hCMEC/D3. In words: Inhibition of migration of human CMEC/D3 cells at 10 uM after 24 hrs by wound-healing assay. The class given is functional, cell-based. Put shortly: as §3
In data set [17] the test system is A2058. In words: Inhibition of migration of human A2058 cells assessed as expanded cells without large filopodia at 5 uM using Alexa-488-labeled phalloidin by microscopy. The class given is functional, cell-based. Put shortly: as §5
Data set [18] concerns A2058. In words: Inhibition of migration of human A2058 cells at 10 uM by wound-healing assay. The class given is functional, cell-based. Put shortly:
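A2058 confluent monolayer was scratched, and wound closure was tracked for 24 h at 2, 5 or 10 μM by phase contrast microscopy (10× objective). Migration is expressed as % of control cells migrated over 24 h; means ± SD, n = 4, ANOVA with Bonferroni.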

The structures appear in SMILES notation. Calls of active or inactive are those of the source. The rule behind the calls is not given here.

`O=C1OCc2c1cc1ccc3c(c1c2-c1ccc2c(c1)OCO2)OCO3` [HELIOXANTHIN]: the outcome with hCMEC/D3 [1] and in the data set filed under Rattus norvegicus [10] was Active. The figures for the Activity result (in data set [2]; in the data set listed under Rattus norvegicus [13]) were “Non-toxic” and 15%, respectively. The inhibition entry in the data set with hCMEC/D3 [3] was “Dose-dependent effect”. Moreover, the inhibition result in the data set on A2058 [4] is “inactive”. The inhibition entry in the data set on A2058 [5], in the data set on A2058 [7], with A2058 [8], with A2058 [9], with A2058 [11] and with A2058 [12] was “Active” in each case. Besides, the inhibition entry in the data set with A2058 [14] and in the data set on hCMEC/D3 [16] was “Active” each time. The result in the data set with A2058 [6] and in the data set on hCMEC/D3 [15] was inactive.
As for `CC(=O)O[C@H](c1ccc2c(c1)OCO2)[C@H]1C(=O)OC[C@@H]1Cc1ccc2c(c1)OCO2`, the Activity entry in data set [2] is on record as “Non-toxic”. Moreover, the outcome in the data set with A2058 [6] and in the data set with hCMEC/D3 [15] was inactive. In addition, the inhibition result in the data set with A2058 [9] is “inactive”.
For `COC/C=C/c1cc(OC)c2oc(-c3ccc4c(c3)OCO4)cc2c1`, the Activity result in data set [2] is “Non-toxic”. The outcome in the data set with A2058 [6] and in the data set with hCMEC/D3 [15] was inactive. Also, the inhibition entry in the data set with A2058 [9] was “inactive”.
Regarding `COC(=O)/C(=C/c1ccc2c(c1)OCO2)C(Cc1ccc2c(c1)OCO2)C(=O)OC` (stereo not given), the outcome with hCMEC/D3 [1], in the data set filed under Rattus norvegicus [10] and in the data set listed under Rattus norvegicus [13] was Active. The Activity result in data set [2] is given as “Non-toxic”. Further, the inhibition result in the data set on A2058 [17], with A2058 [18], in the data set on A2058 [12], in the data set with A2058 [14] and in the data set on hCMEC/D3 [16] was “Active” in each case. For the same compound, in the data set on hCMEC/D3 [3], the inhibition entry is “Dose-dependent effect”. Further, the result in the data set with A2058 [6] and in the data set with hCMEC/D3 [15] was inactive. Also, the inhibition result in the data set on A2058 [9] was “inactive”.
As for `COC(=O)[C@H](Cc1ccc2c(c1)OCO2)[C@@H](Cc1ccc2c(c1)OCO2)C(=O)OC`, the Activity entry in data set [2] is given as “Non-toxic”. Also, the outcome in the data set on A2058 [6] and in the data set on hCMEC/D3 [15] was inactive. Moreover, the inhibition entry in the data set on A2058 [9] was “inactive”.
On to `COCCCc1cc(OC)c2oc(-c3ccc4c(c3)OCO4)cc2c1`, for which the Activity result in [2] is given as “Non-toxic”. For the same compound, the result in the data set with A2058 [6] and with hCMEC/D3 [15] was inactive. Further, the inhibition result in the data set on A2058 [9] was “inactive”.
